Converted amounts (≈) assume the structure as drawn.

As a reminder, the inhibition is the percentage by which the read-out fell short of the control. The term MIC denotes the smallest concentration in the dilution series that meets the test's criterion for growth inhibition. As usually defined, the IC50 is the concentration at which inhibition is half-maximal.

Experiment [1] has as its system Mycobacterium tuberculosis. The experiment in a line: Antitubercular activity against Mycobacterium tuberculosis H37Rv assessed as inhibition of colony formation at 250 ug/mL after 2 to 4 weeks by Lowensteine-Jensen method relative to control. The experiment is classed as functional.
Experiment [2] has as its system Bacillus subtilis. The experiment in a line: Antibacterial activity against Bacillus subtilis MTCC 441 assessed as growth inhibition after 24 to 48 hrs by broth microdilution method. The experiment is classed as functional. The method, boiled down:
(§1)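 Bacteria were grown in Mueller-Hinton broth with inoculum adjusted to 10⁸ CFU mL⁻¹ by turbidity. Compounds were serially diluted in 2% aqueous DMSO and incubated at 37 °C overnight. Growth was checked by subculture at 24 and 48 h. MIC was taken as the highest dilution with no turbidity after spot subculture.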
In general terms: In broth dilution the organism is exposed to a series of concentrations in liquid medium.

Experiment [3] relates to Vibrio cholerae. As to the kind of experiment: Antibacterial activity against Vibrio cholerae MTCC 3906 assessed as growth inhibition after 24 to 48 hrs by broth microdilution method. The experiment is classed as functional.
Experiment [4] concerns Candida albicans. The experiment in a line: Antifungal activity against Candida albicans MTCC 227 assessed as growth inhibition after 24 to 48 hrs by broth microdilution method. The experiment is classed as functional. In outline:
(§2)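 Fungal nutrition used Sabouraud Dextrose broth with inoculum at 10⁸ CFU mL⁻¹ by turbidity. Serial compound dilutions were made in 2% DMSO in water. Growth was noted on subculture after 24 and 48 h. MIC was taken as the highest dilution preventing visible turbidity after spot subculture.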

For experiment [5], the system named is Mycobacterium tuberculosis. The experiment in a line: Antitubercular activity against Mycobacterium tuberculosis H37Rv assessed as inhibition of colony formation at 100 ug/mL after 2 to 4 weeks by Lowensteine-Jensen method relative to control. It is filed as functional.
In experiment [6] the test system is Clostridium tetani. The experiment in a line: Antibacterial activity against Clostridium tetani MTCC 449 assessed as growth inhibition after 24 to 48 hrs by broth microdilution method. The experiment is classed as functional.
Experiment [7] has as its system Streptococcus pneumoniae. The experiment in a line: Antibacterial activity against Streptococcus pneumoniae MTCC 1936 assessed as growth inhibition after 24 to 48 hrs by broth microdilution method. It is filed as functional. In outline:
as §1

Experiment [8] relates to Escherichia coli. As to the kind of experiment: Antibacterial activity against Escherichia coli MTCC 443 assessed as growth inhibition after 24 to 48 hrs by broth microdilution method. The experiment is classed as functional. The method, boiled down:
as §1

The subject of experiment [9] is Plasmodium falciparum. The experiment in a line: Antimalarial activity against chloroquine/quinine sensitive Plasmodium falciparum assessed as parasite growth inhibition after 48 hrs. It is filed as functional, organism-based.
Experiment [10] concerns Salmonella typhi. The experiment in a line: Antibacterial activity against Salmonella typhi MTCC 98 assessed as growth inhibition after 24 to 48 hrs by broth microdilution method. The experiment is classed as functional, Salmonella enterica subsp. enterica serovar Typhi. Particulars: Salmonella enterica.
Experiment [11] deals with Aspergillus fumigatus. The experiment in a line: Antifungal activity against Aspergillus fumigatus MTCC 3008 assessed as growth inhibition after 24 to 48 hrs by broth microdilution method. It is filed as functional. The method, boiled down: as §2

For the compound `CCOC(=O)C1=C(N)N(c2ccc(O)cc2)C2=C(C(=O)CC(C)(C)C2)C1c1c(C)nn(-c2ccccc2)c1-n1ccnc1` (stereo not drawn), in experiment [1], the inhibition at 250 µg/mL is 20%. The MIC turned out to be 62.5 µg/mL (≈ 108 µM) in [2]; 200 µg/mL (≈ 346 µM) in experiment [3]; 500 µg/mL (≈ 864 µM) in experiment [4]; 200 µg/mL (≈ 346 µM) in [6]; 250 µg/mL (≈ 432 µM) in [7]; 200 µg/mL (≈ 346 µM) in experiment [8]. Also, the MIC in [10] was 200 µg/mL (≈ 346 µM); in [11] it was more than 1000 µg/mL. The inhibition at 100 µg/mL in experiment [5] was determined as 12%. Besides, the IC50 in experiment [9] came out at 0.096 µg/mL (≈ 0.166 µM).
Turning to `CCOC(=O)C1=C(N)N(c2ccccc2)C2=C(C(=O)CC(C)(C)C2)C1c1c(C)nn(-c2ccccc2)c1-n1ccnc1` (stereo not drawn), the inhibition at 250 µg/mL in experiment [1] amounted to 45%. Also, the MIC in experiment [2] was found to be 250 µg/mL (≈ 444 µM); in experiment [3], 125 µg/mL (≈ 222 µM); in experiment [4], 250 µg/mL (≈ 444 µM); in experiment [6], 200 µg/mL (≈ 355 µM); in experiment [7], 500 µg/mL (≈ 889 µM); in [8], 250 µg/mL (≈ 444 µM). Also, the MIC in experiment [10] stood at 200 µg/mL (≈ 355 µM); in experiment [11], 500 µg/mL (≈ 889 µM). Besides, the inhibition at 100 µg/mL in experiment [5] was found to be 37%. Also, the IC50 in experiment [9] worked out at 1.47 µg/mL (≈ 2.61 µM).
Regarding `Cc1nn(-c2ccccc2)c(-n2ccnc2)c1C1C(C(N)=O)=C(N)N(c2ccc(O)cc2)C2=C1C(=O)CC(C)(C)C2` (stereo not drawn), the inhibition at 250 µg/mL in [1] is 70%. Moreover, the MIC in experiment [2] came to 200 µg/mL (≈ 364 µM); in experiment [3], 250 µg/mL (≈ 455 µM); in experiment [4] it was 500 µg/mL (≈ 910 µM); in [6] it was 250 µg/mL (≈ 455 µM); in [7], 250 µg/mL (≈ 455 µM); in experiment [8], 250 µg/mL (≈ 455 µM). The results for the MIC in experiment [10] and in [11] were 125 µg/mL (≈ 227 µM) and 1000 µg/mL (≈ 1820 µM), respectively. In addition, in [5], the inhibition at 100 µg/mL was 61%. Also, the IC50 in experiment [9] amounted to 0.057 µg/mL (≈ 0.104 µM).
Regarding `Cc1ccc(N2C(N)=C(C(N)=O)C(c3c(C)nn(-c4ccccc4)c3-n3ccnc3)C3=C2CC(C)(C)CC3=O)cc1` (stereo not drawn), the inhibition at 250 µg/mL in experiment [1] turned out to be 35%. Further, the MIC in experiment [2] is 250 µg/mL (≈ 456 µM); in experiment [3], 250 µg/mL (≈ 456 µM); in experiment [4], more than 1000 µg/mL; in experiment [6], 200 µg/mL (≈ 365 µM); in experiment [7], 250 µg/mL (≈ 456 µM); in experiment [8], 200 µg/mL (≈ 365 µM). Further, the figures for the MIC in [10] and in experiment [11] were 200 µg/mL (≈ 365 µM) and 250 µg/mL (≈ 456 µM), respectively. Also, the inhibition at 100 µg/mL in experiment [5] was found to be 30%. For the same compound, the IC50 in experiment [9] worked out at 1.02 µg/mL (≈ 1.87 µM).
Regarding `CCOC(=O)C1=C(N)N(c2cccc(O)c2)C2=C(C(=O)CC(C)(C)C2)C1c1c(C)nn(-c2ccccc2)c1-n1ccnc1` (stereo not drawn), the inhibition at 250 µg/mL in experiment [1] was found to be 12%. In addition, the MIC turned out to be 500 µg/mL (≈ 864 µM) in experiment [2]; 125 µg/mL (≈ 216 µM) in experiment [3]; 250 µg/mL (≈ 432 µM) in [4]; 250 µg/mL (≈ 432 µM) in experiment [6]; 200 µg/mL (≈ 346 µM) in [7]; 200 µg/mL (≈ 346 µM) in experiment [8]. The MIC in experiment [10] was found to be 200 µg/mL (≈ 346 µM); in [11] it was 1000 µg/mL (≈ 1730 µM). Besides, the inhibition at 100 µg/mL in experiment [5] was 9%. Besides, the IC50 in experiment [9] was 0.072 µg/mL (≈ 0.124 µM).
With `CCOC(=O)C1=C(N)N(c2ccc(C)cc2)C2=C(C(=O)CC(C)(C)C2)C1c1c(C)nn(-c2ccccc2)c1-n1ccnc1` (stereo not drawn), in experiment [1], the inhibition at 250 µg/mL was 12%. In addition, the MIC in experiment [2] came to 250 µg/mL (≈ 434 µM); in experiment [3], 100 µg/mL (≈ 173 µM); in experiment [4], 1000 µg/mL (≈ 1730 µM); in experiment [6], 250 µg/mL (≈ 434 µM); in [7] it was 100 µg/mL (≈ 173 µM); in experiment [8], 125 µg/mL (≈ 217 µM). In addition, the MIC in experiment [10] is 100 µg/mL (≈ 173 µM); in experiment [11], more than 1000 µg/mL. In experiment [5], the inhibition at 100 µg/mL is 6%. Besides, the IC50 in [9] is 1.79 µg/mL (≈ 3.1 µM).
Take `CCOC(=O)C1=C(N)N(c2ccc(Cl)cc2)C2=C(C(=O)CC(C)(C)C2)C1c1c(C)nn(-c2ccccc2)c1-n1ccnc1` (stereo not drawn): in [1], the inhibition at 250 µg/mL was 63%. The MIC in experiment [2] is 100 µg/mL (≈ 167 µM); in experiment [3], 200 µg/mL (≈ 335 µM); in [4], more than 1000 µg/mL; in experiment [6] it was 125 µg/mL (≈ 209 µM); in experiment [7], 125 µg/mL (≈ 209 µM); in experiment [8] it was 100 µg/mL (≈ 167 µM). In addition, the MIC in [10] amounted to 100 µg/mL (≈ 167 µM); in [11], 500 µg/mL (≈ 837 µM). In addition, the inhibition at 100 µg/mL in experiment [5] amounted to 58%. For the same compound, the IC50 in experiment [9] was 0.057 µg/mL (≈ 0.0955 µM).
Turning to `Cc1nn(-c2ccccc2)c(-n2ccnc2)c1C1C(C(N)=O)=C(N)N(c2cccc(O)c2)C2=C1C(=O)CC(C)(C)C2` (stereo not drawn), in experiment [1], the inhibition at 250 µg/mL was determined as 84%. The MIC turned out to be 200 µg/mL (≈ 364 µM) in [2]; 200 µg/mL (≈ 364 µM) in experiment [3]; 500 µg/mL (≈ 910 µM) in [4]; 200 µg/mL (≈ 364 µM) in experiment [6]; 125 µg/mL (≈ 227 µM) in experiment [7]; 125 µg/mL (≈ 227 µM) in experiment [8]. Further, the MIC in experiment [10] came out at 200 µg/mL (≈ 364 µM); in experiment [11] it was 500 µg/mL (≈ 910 µM). Besides, in experiment [5], the inhibition at 100 µg/mL came to 75%. Besides, the IC50 in [9] worked out at 0.57 µg/mL (≈ 1.04 µM).

The record behind these values is ChEMBL document CHEMBL3232885, “Synthesis, characterization and pharmacological screening of some novel 5-imidazopyrazole incorporated polyhydroquinoline derivatives” (Eur J Med Chem, 2014).
